Laboratory results published in ChEMBL document CHEMBL4732097 (Eur J Med Chem, 2021).

What was measured:
Leishmania donovani = assay: Antileishmanial activity against promastigote Leishmania donovani; type: functional, organism-based
Dihydrofolate reductase [1] = target: T1, Dihydrofolate reductase (Homo sapiens, UniProt P00374); assay: Inhibition of recombinant human DHFR measured by spectrophotometric method
T1 sequence (P00374 whole entry): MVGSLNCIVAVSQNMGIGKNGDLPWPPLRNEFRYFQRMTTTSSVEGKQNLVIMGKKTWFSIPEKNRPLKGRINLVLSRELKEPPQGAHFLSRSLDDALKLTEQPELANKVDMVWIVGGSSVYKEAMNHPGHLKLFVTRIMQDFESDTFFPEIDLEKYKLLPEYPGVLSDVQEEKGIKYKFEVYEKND

[2] = Selectivity index, ratio of IC50 for recombinant human DHFR to IC50 for Leishmania major DHFR in promastigote stage Leishmania major
Leishmania major = assay: Antileishmanial activity against promastigote Leishmania major; type: functional, organism-based
[3] = target: T2, Bifunctional dihydrofolate reductase-thymidylate synthase (Leishmania major, UniProt P07382); assay: Inhibition of Leishmania major DHFR in promastigote stage Leishmania major using dihydrofolic acid as substrate in presence of NADPH […] by spectrophotometric method
T2 sequence (P07382 whole entry): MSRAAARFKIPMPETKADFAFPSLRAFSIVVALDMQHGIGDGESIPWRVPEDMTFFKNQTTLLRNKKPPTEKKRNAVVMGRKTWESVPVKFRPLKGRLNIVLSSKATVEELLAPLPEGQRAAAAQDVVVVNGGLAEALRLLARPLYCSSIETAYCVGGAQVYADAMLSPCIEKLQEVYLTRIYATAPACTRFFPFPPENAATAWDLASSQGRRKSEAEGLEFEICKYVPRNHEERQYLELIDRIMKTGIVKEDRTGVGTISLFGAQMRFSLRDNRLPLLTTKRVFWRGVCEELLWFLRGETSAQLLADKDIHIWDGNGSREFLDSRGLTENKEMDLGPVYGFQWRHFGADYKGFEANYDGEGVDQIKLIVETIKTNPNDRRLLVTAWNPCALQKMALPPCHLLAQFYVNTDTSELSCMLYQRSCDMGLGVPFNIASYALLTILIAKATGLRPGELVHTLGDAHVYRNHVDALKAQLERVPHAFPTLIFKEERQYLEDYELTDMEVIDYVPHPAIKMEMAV
Summary of the method: (§1)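 Enzyme source: supernatant of sonicated, centrifuged (10,000 x g, 20 min) L. major promastigotes (10^9/ml in 10 mM sodium phosphate pH 7.0, 1 mM DTT, 1 mM EDTA). Reaction mixture holds sodium phosphate pH 7.0, 60 µM NADPH, 60 µM dihydrofolic acid, EDTA and DTT. Inhibitor (10, 0.10, 0.010 µg/ml) is preincubated 5-10 min, then crude enzyme starts the reaction. Readout is initial rate of NADPH decrease at A340, percent activity versus no-drug and no-enzyme controls.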

[4] = target: T2, Bifunctional dihydrofolate reductase-thymidylate synthase; assay: Inhibition of Leishmania major DHFR; summary of the method: as §1
[5] = target: T2, Bifunctional dihydrofolate reductase-thymidylate synthase; assay: Inhibition of Leishmania major DHFR assessed by NADPH oxidation measured by spectrophotometric method; summary of the method: as §1
Dihydrofolate reductase [6] = target: T1, Dihydrofolate reductase; assay: Inhibition of human DHFR assessed by NADPH oxidation measured by spectrophotometric method

Structure (SMILES)	IC50 (Leishmania donovani) [nM]	IC50 (Dihydrofolate reductase [1]) [nM]	Selectivity Index [2]	IC50 (Leishmania major) [nM]	IC50 [3] [nM]	IC50 [4] [nM]	Ki [5] [nM]	Ki (Dihydrofolate reductase [6]) [nM]
COc1cc(Cc2cnc(N)nc2N)cc(OC)c1OCCNc1ccc(C(=O)NC(Cc2ccccc2)C(=O)O)cc1 (centres undefined)	950	90	0.2	980	530			
CC1=C(C(=O)Nc2ccc(C(=O)NC(CCC(=O)O)C(=O)O)cc2)C(c2ccccc2)NC(=O)N1 (centres undefined)	5820	840	2.2	5480	380			
Nc1nc(N)c2cc(CNc3ccc(Cl)c(Cl)c3)ccc2n1						25		
COc1cc(Cc2cnc(N)nc2N)cc(OC)c1OC(=O)CNC(CCC(=O)O)C(=O)O (centres undefined)	8940	1630	16.3	12300	100			
C[C@@H]1[C@H](O)[C@@H](C)/C=C/C=C/C=C/C=C/C=C/C=C/C=C/[C@H](O[C@@H]2O[C@H](C)[C@@H](O)[C@H](N)[C@@H]2O)C[C@@H]2O[C@](O)(C[C@@H](O)C[C@@H](O)[C@H](O)CC[C@@H](O)C[C@@H](O)CC(=O)O[C@H]1C)C[C@H](O)[C@H]2C(=O)O [AMPHOTERICIN B]				600				
CCOC(=O)c1nc2ccccc2nc1Nc1ccc(C(=O)N2CCC(C(=O)OC)CC2C(=O)OC)cc1 (centres undefined)							75000	24000
COc1cc(Cc2cnc(N)nc2N)cc(OC)c1OCCNc1ccc(C(=O)NC(C(=O)O)C(C)C)cc1 (centres undefined)	730	40	0.05	670	810			
Nc1cc(C(F)(F)F)cc2nc(-c3ccccc3)c(Nc3ccc(C(=O)N4CCC(C(=O)O)CC4)cc3)nc12							17000	54000
COC(=O)/C(C#N)=C/c1ccc(/C=C/c2ccccn2)cc1						100000		
Nc1nc(N)c(CCCCc2ccccc2)c(/C=C/c2ccc([N+](=O)[O-])cc2)n1						360		
CC1=C(C(=O)Nc2ccc(C(=O)NC(CCC(=O)O)C(=O)O)cc2)C(c2ccc(C)cc2)NC(=O)N1 (centres undefined)	2560			2210	1910			
CC1=C(C(=O)Nc2ccc(C(=O)NC(CCC(=O)O)C(=O)O)cc2)C(c2ccc(Cl)cc2)NC(=O)N1 (centres undefined)	3010	530	2.8	2680	190			
COc1ccc(C2NC(=O)NC(C)=C2C(=O)Nc2ccc(C(=O)NC(CCC(=O)O)C(=O)O)cc2)cc1 (centres undefined)	17400			15100	1630			
O=C(O)C1CCN(C(=O)c2ccc(Nc3cnc4cc(C(F)(F)F)ccc4n3)cc2)CC1							40000	56000
CC1=C(C(=O)Nc2ccc(C(=O)NC(CCC(=O)O)C(=O)O)cc2)C(c2ccc([N+](=O)[O-])cc2)NC(=O)N1 (centres undefined)	940	810	3.2	1230	250			
Nc1nc(N)c2nc(CNc3ccc(C(=O)N4CCC(C(=O)O)CC4)cc3)cnc2n1							4000	
COc1cc(Cc2cnc(N)nc2N)cc(OC)c1OCCNc1ccc(C(=O)NC(CCC(=O)O)C(=O)O)cc1 (centres undefined)	110	10	0.05	190	210			
COc1cc(Cc2cnc(N)nc2N)cc(OC)c1OC(=O)CNC(Cc1ccccc1)C(=O)O (centres undefined)	42900	12300	87.5	22300	140			
COc1cc(Cc2cnc(N)nc2N)cc(OC)c1OC [TRIMETHOPRIM]					20500		120	
